The nature of series [1]: Effective permeability across porcine polar brain lipid after 4 hrs by PAMPA. The note with it: pig; for Papp at 4 h: PAMPA; for Peff: pampa, 4 h. (PAMPA measures passive passage across an artificial lipid membrane.)
The target of series [2] is T1, Glycogen synthase kinase-3 beta (Homo sapiens, UniProt P49841). Description: Inhibition of human recombinant GSK3beta at 10 uM after 30 mins by luminescence assay in presence of ATP. In a few lines: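 Human recombinant GSK-3β (20 ng) with prephosphorylated polypeptide substrate 25 μM and ATP 1 μM in 50 mM HEPES pH 7.5, 1 mM EDTA, 1 mM EGTA, 15 mM Mg acetate. Final DMSO ≤1%. Incubated 30 min at 30 °C, stopped with Kinase-Glo reagent, and luminescence read after 10 min. Inhibition is relative to the no-inhibitor maximum. IC50 is the concentration giving 50% activity loss.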
Target sequence in this assay (P49841 whole entry, looked up): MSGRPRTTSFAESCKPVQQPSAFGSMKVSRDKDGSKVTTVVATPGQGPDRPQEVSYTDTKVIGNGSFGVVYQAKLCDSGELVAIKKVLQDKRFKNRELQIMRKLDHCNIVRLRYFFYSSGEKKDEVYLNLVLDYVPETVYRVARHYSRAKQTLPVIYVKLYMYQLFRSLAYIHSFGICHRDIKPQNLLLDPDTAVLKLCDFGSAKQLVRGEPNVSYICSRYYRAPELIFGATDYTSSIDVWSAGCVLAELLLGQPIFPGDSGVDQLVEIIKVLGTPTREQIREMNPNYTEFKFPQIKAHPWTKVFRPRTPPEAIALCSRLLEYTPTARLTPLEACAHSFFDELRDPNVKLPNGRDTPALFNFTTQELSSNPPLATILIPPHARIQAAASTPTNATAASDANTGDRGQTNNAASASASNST

Series [3] addresses T1, Glycogen synthase kinase-3 beta. Kind of series: Inhibition of human recombinant GSK3beta after 30 mins by luminescence assay in presence of ATP.
Target sequence in this assay (P49841 whole entry): as the sequence (P49841 whole entry, looked up) above

Each structure is given as a SMILES string. Activity calls are given as the source filed them. The calls are words filed in the database; no cut-off is given here.

The source of these data is ChEMBL document CHEMBL2021862, “5-imino-1,2,4-thiadiazoles: first small molecules as substrate competitive inhibitors of glycogen synthase kinase 3” (J Med Chem, 2012).

For orientation: Papp means a coefficient for how fast a substance crosses the barrier. Read a low Papp as poor permeation. As for `CN1C(C(=O)Nc2ccccn2)=C(O)c2ccccc2S1(=O)=O` [PIROXICAM], in series [1], the apparent permeability (Papp) at 4 h came to 1.7 ×10⁻⁶ cm/s. For orientation: inhibition means how much of the control response was suppressed. With `S=C(NCc1cccnc1)N/C(=N/Cc1ccccc1)c1ccccc1`, the inhibition entry in series [2] was “inactive”. Same read-out and setting: the same measure for `S=C(NCc1cccnc1)N/C(=N/c1ccccc1)c1cccc2ccccc12`: “inactive”.

For orientation: IC50 means the concentration needed to halve the response being measured. As to `c1ccc(-n2s/c(=N/Cc3cccnc3)nc2-c2cccc3ccccc23)cc1` [listing 1 of 3 here], the IC50 in series [3] came out at 0.9 µM. On to `O=[N+]([O-])c1ccc(/N=C(/NC(=S)NCc2cccnc2)c2ccccc2)cc1`, for which the inhibition entry in series [2] was “inactive”. The same measure, in the same setting: the same measure for `CCOC(=O)CNC(=S)N/C(=N/c1ccccc1)c1ccc(OC)cc1`: “inactive”; for `FC(F)(F)c1ccc(/C(=N\c2ccccc2)NC(=S)NCc2cccnc2)cc1`: “inactive”. On to `Br.CCOC(=O)C/N=c1\nc(-c2ccccc2)n(-c2ccc(OC)cc2)s1`, for which the inhibition in series [2] is over 60%. In series [3], the IC50 is 2 µM. For the same compound, the Papp at 4 h in series [1] amounted to 4.4 ×10⁻⁶ cm/s.

On to `c1ccc(/N=c2\nc(-c3ccccc3)n(-c3ccccc3)s2)cc1`, for which the inhibition in series [2] was over 60%. For the same compound, the Peff result in series [1] is listed as “ND(Insoluble)”.

With `O=[N+]([O-])c1ccc(-n2s/c(=N/Cc3cccnc3)nc2-c2ccccc2)cc1`, in series [2], the inhibition is over 60%. Moreover, the IC50 in series [3] amounted to 1 µM. The matching figures for `CCCCCc1n/c(=N\Cc2cccnc2)sn1-c1ccccc1`: over 60% and 0.8 µM. In series [1], `Cn1c(=O)c2c(ncn2C)n(C)c1=O` [CAFFEINE] had an apparent permeability (Papp) at 4 h of 1.6 ×10⁻⁶ cm/s. On to `c1ccc(-c2n/c(=N\Cc3cccnc3)sn2-c2cccc3ccccc23)cc1`, for which the inhibition in series [2] was over 60%. For the same compound, the IC50 in series [3] came to 2 µM.

On to `S=C(N/C(=N/c1ccccc1)c1ccccc1)Nc1ccccn1`, for which the inhibition entry in series [2] was “inactive”. With `Br.CCOC(=O)C/N=c1\nc(-c2ccccc2)n(-c2ccccc2)s1`, the concentration for half-maximal inhibition (IC50) in series [3] was determined as 7 µM. Further, in series [1], the apparent permeability coefficient (Papp) at 4 h stood at 6.2 ×10⁻⁶ cm/s. On to `CCOC(=O)C/N=c1\nc(-c2ccccc2)n(-c2ccccc2)s1`, for which the 50% inhibitory concentration (IC50) in series [3] was 1.8 µM. On to `Br.c1ccc(-c2n/c(=N\C3CCCCC3)sn2-c2ccccc2)cc1`, for which, in series [2], the inhibition is over 60%. In addition, the half-maximal inhibitory concentration (IC50) in series [3] came to 2.1 µM. The Peff entry in series [1] was “ND(Insoluble)”.

Consider `S=C(NCCN1CCOCC1)N/C(=N/c1ccccc1)c1ccccc1`, for which the inhibition entry in series [2] was “inactive”.

`Br.COc1ccc(-n2s/c(=N/Cc3cccnc3)nc2-c2ccccc2)cc1`: the inhibition in series [2] was over 60%. The half-inhibitory concentration (IC50) in series [3] worked out at 4.1 µM. This compound also registered a Papp at 4 h in series [1] of 6.3 ×10⁻⁶ cm/s. Turning to `COc1ccc(/N=C(/NC(=S)NCc2cccnc2)c2ccccc2)cc1`, the inhibition result in series [2] is “inactive”. As to `Br.COc1ccc(-c2n/c(=N\CCO)sn2-c2ccccc2)cc1`, in series [2], the inhibition was over 60%. The IC50 in series [3] worked out at 1.2 µM. In series [1], the apparent permeability coefficient (Papp) at 4 h stood at 13.7 ×10⁻⁶ cm/s.

With `S=C(NCc1cccnc1)N/C(=N/c1ccccc1)c1ccccc1`, in series [2], the inhibition entry was “inactive”. Regarding `c1ccc(-n2s/c(=N/Cc3cccnc3)nc2-c2cccc3ccccc23)cc1` [listing 2 of 3 here], the inhibition in series [2] is over 60%. Consider `S=C(NCc1cccnc1)N/C(=N/c1cccc2ccccc12)c1ccccc1`, for which the inhibition result in series [2] is “inactive”.

In the case of `C/C(=N\c1ccccc1)NC(=S)NCc1cccnc1`, the inhibition entry in series [2] is “inactive”. Consider `Br.c1ccc(/N=c2/nc(-c3ccccc3)n(-c3ccccc3)s2)cc1`, for which the inhibition in series [2] was over 60%. Besides, the Peff entry in series [1] is “ND(Insoluble)”. On to `Br.FC(F)(F)c1ccc(-c2n/c(=N\Cc3cccnc3)sn2-c2ccccc2)cc1`, for which the inhibition in series [2] was over 60%. For the same compound, in series [3], the half-maximal inhibitory concentration (IC50) came out at 1.6 µM. Moreover, the Peff entry in series [1] is recorded as “ND(Insoluble)”. As for `COc1ccc(/N=C(/NC(=S)NCCO)c2ccccc2)cc1`, the inhibition entry in series [2] is “inactive”. Take `Br.N=c1nc(-c2ccccc2)n(-c2ccccc2)s1`: the inhibition in series [2] was over 60%. The IC50 in series [3] came to 0.6 µM. Further, the Papp at 4 h in series [1] turned out to be 9.1 ×10⁻⁶ cm/s.

In the case of `OCCNC(=S)N/C(=N/c1ccccc1)c1ccccc1`, in series [2], the inhibition entry was “inactive”.

Take `CCCCCNC(=S)N/C(=N/c1ccccc1)c1ccccc1`: in series [2], the inhibition entry is “inactive”. Regarding `S=C(N/C(=N/c1ccccc1)c1ccccc1)NC1CCCCC1`, in series [2], the inhibition result was “inactive”.

`CCCCC/N=c1\nc(-c2ccc(OC)cc2)n(-c2ccccc2)s1` [listing 1 of 2 here]: in series [3], the half-maximal inhibitory concentration (IC50) worked out at 0.3 µM. As for `CCCCC/N=c1\nc(-c2ccc(OC)cc2)n(-c2ccccc2)s1.Cl`, the concentration for half-maximal inhibition (IC50) in series [3] turned out to be 1.1 µM. The compound further gave a Papp at 4 h in series [1] of 8.5 ×10⁻⁶ cm/s. Consider `CCOC(=O)CNC(=S)N/C(=N/c1ccccc1)c1ccccc1`, for which, in series [2], the inhibition entry was “inactive”.

Turning to `c1ccc(-n2s/c(=N/Cc3cccnc3)nc2-c2cccc3ccccc23)cc1` [listing 3 of 3 here], the concentration for half-maximal inhibition (IC50) in series [3] is 2.1 µM. `CCCCC/N=c1\nc(-c2ccccc2)n(-c2ccccc2)s1`: in series [2], the inhibition is over 60%. Besides, the IC50 in series [3] was found to be 1.4 µM.

For the compound `S=C(N/C(=N/c1ccccc1)c1ccccc1)Nc1ccccc1`, the inhibition entry in series [2] is “inactive”. On to `CCOC(=O)C/N=c1\nc(-c2ccccc2)n(-c2ccc([N+](=O)[O-])cc2)s1`, for which the inhibition in series [2] was over 60%. Moreover, the IC50 in series [3] was determined as 1 µM. On to `CCCCC/N=c1\nc(-c2ccc(OC)cc2)n(-c2ccccc2)s1` [listing 2 of 2 here], for which, in series [2], the inhibition was over 60%. For `OCC/N=c1\nc(-c2ccccc2)n(-c2cccc3ccccc23)s1`, the inhibition in series [2] was over 60%. Besides, in series [3], the IC50 turned out to be 0.3 µM.

For the compound `COc1ccc(/C(=N\c2ccccc2)NC(=S)Nc2ccccc2)cc1`, the inhibition entry in series [2] was “inactive”. On the same count and under the same terms, under `OCCNC(=S)N/C(=N/c1cccc2ccccc12)c1ccccc1` stands “inactive”. On to `Cl.OCC/N=c1\nc(-c2ccccc2)n(-c2ccccc2)s1`, for which the half-maximal inhibitory concentration (IC50) in series [3] stood at 0.6 µM. In addition, the apparent permeability (Papp) at 4 h in series [1] came out at 13.6 ×10⁻⁶ cm/s.

Take `NC(=S)N/C(=N/c1ccccc1)c1ccccc1`: the inhibition result in series [2] was “inactive”. For `c1ccc(/N=C(/N=c2/nc3ccccn3s2)c2ccccc2)cc1`, the inhibition in series [2] was determined as 14%. Turning to `Br.OCC/N=c1\nc(-c2cccc3ccccc23)n(-c2ccccc2)s1`, the inhibition in series [2] was over 60%. Moreover, the IC50 in series [3] turned out to be 0.3 µM. In series [1], this compound displayed a Papp at 4 h of 10.2 ×10⁻⁶ cm/s. Turning to `Br.OCC/N=c1\nc(-c2ccccc2)n(-c2ccccc2)s1`, the IC50 in series [3] amounted to 2 µM. This compound also yielded a Papp at 4 h in series [1] of 15.8 ×10⁻⁶ cm/s. As to `CCOC(=O)CNC(=S)N/C(=N/c1ccc([N+](=O)[O-])cc1)c1ccccc1`, the inhibition result in series [2] was “inactive”. For the compound `COc1ccc(/C(=N\c2ccccc2)NC(=S)NCCO)cc1`, in series [2], the inhibition result was “inactive”. As for `Br.Cc1n/c(=N\Cc2cccnc2)sn1-c1ccccc1`, the inhibition in series [2] is over 60%. For the same compound, the concentration for half-maximal inhibition (IC50) in series [3] was determined as 0.6 µM. The compound also yielded a Papp at 4 h in series [1] of 5.3 ×10⁻⁶ cm/s. Consider `OCCNC(=S)N/C(=N/c1ccccc1)c1cccc2ccccc12`, for which the inhibition entry in series [2] is “inactive”. As for `c1ccc(Cn2s/c(=N/Cc3cccnc3)nc2-c2ccccc2)cc1`, the inhibition in series [2] is over 60%. In addition, the IC50 in series [3] stood at 1.1 µM.

With `CCCCCNC(=S)N/C(=N/c1ccccc1)c1ccc(OC)cc1`, the inhibition entry in series [2] is “inactive”. Still for that read-out and setting: the same measure for `CCOC(=O)CNC(=S)N/C(=N/c1ccc(OC)cc1)c1ccccc1`: “inactive”; for `COc1ccc(/C(=N\c2ccccc2)NC(=S)NCc2cccnc2)cc1`: “inactive”. Compound `CNCCCN1c2ccccc2CCc2ccccc21` [DESIPRAMINE] came in with a Papp at 4 h in series [1] of 14.9 ×10⁻⁶ cm/s.

For the compound `CCCCC/C(=N\c1ccccc1)NC(=S)NCc1cccnc1`, in series [2], the inhibition result was “inactive”.
